# SENP6 block: SENP6 protease inhibition; 330,000 compounds, 1.8% hits; Q9GZR1; inhibition, % at 10 µM; Recombinant SENP6 catalytic domain, aminoluciferin luminescence;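 active means inhibition above about 50% at the single tested dose, limit read from the data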;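 further: plate controls were DMSO wells with enzyme for no effect and DMSO wells lacking enzyme for full effect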
# Target sequence (Q9GZR1 628-1112 limits assumed): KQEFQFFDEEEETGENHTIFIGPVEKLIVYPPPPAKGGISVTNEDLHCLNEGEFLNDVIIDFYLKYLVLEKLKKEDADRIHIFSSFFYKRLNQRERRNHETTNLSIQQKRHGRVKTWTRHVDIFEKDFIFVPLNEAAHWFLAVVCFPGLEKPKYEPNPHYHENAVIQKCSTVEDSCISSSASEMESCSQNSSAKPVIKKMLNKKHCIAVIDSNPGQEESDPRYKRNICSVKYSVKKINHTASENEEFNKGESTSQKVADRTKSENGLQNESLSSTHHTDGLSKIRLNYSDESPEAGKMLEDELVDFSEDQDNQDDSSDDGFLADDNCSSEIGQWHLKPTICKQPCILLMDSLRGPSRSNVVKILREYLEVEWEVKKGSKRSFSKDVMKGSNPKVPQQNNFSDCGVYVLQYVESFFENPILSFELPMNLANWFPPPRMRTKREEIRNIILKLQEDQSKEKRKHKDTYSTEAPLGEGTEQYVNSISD
# SENP7 block: inhibitors of human SENP7 protease; 330,000 compounds, 1.5% hits; inhibition, % at 5 µM; recombinant SENP7, Z-RLRGG-aminoluciferin luminescence, 40 min; Q9BQF6;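 active means inhibition above about 50% at the single test dose, limit read from the data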;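 further: plate controls were DMSO with enzyme for no effect and no enzyme buffer wells for full effect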
# UBC13 polyUb: inhibitors of human UBC13 polyubiquitin chain formation; P61088; TR-FRET; inhibition, % at 20 µM; 330,000 compounds, 0.47% hits; in the data active means inhibition above about 45%, passing the limit was not always enough
# SENP8 block-1: SENP8 protease inhibition; Q96LD8; purified SENP8, Z-RLRGG-aminoluciferin cleavage, luminescence; inhibition, % at 10 µM; 330,000 compounds, 1.2% hits; in the data active means inhibition above about 50%
# Apaf-1 inh: inhibitors of human Apaf-1 apoptosome; O14727; reconstituted apoptosome caspase-3 activity, DEVD-Rh110 fluorescence; inhibition, % at 20 µM; 330,000 compounds, 0.71% hits; active means inhibition of at least 40% at 20 µM;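 further: plate controls were DMSO wells for no effect and DEVD-CHO caspase inhibitor wells for full effect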
#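 Material: reconstituted apoptosome with Apaf-1, cytochrome c, caspase-9, procaspase-3, dATP; medium: pH 7.5 Hepes buffer with CHAPS, BSA, DTT; also added: cytochrome c and DEVD-Rh110 substrate; timing: 30 min plus 50 min, RT; signal: Rh110 fluorescence intensity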
# SENP8 block-2: blocks human SENP8 cleavage of Nedd8 substrate; inhibition, % at 20 µM; 360,000 compounds, 0.64% hits; recombinant SENP8, Nedd8 substrate fluorescence; in the data active means inhibition mostly above about 40%, no sharp cut-off; inactive means mostly below about 27%
# Apaf-1 inh conf: confirmation of Apaf-1 inhibitors | inhibition, % at 20 µM | reconstituted apoptosome, caspase-3 DEVD-Rh110 fluorescence | shares compounds with Apaf-1 inh | 1,800 compounds, 25% hits;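 active means mean inhibition of at least 40% at 20 µM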;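 further: plate controls were DMSO wells for no effect and DEVD-CHO caspase inhibitor control wells for full effect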
# Rh110 interf inh: interferes with Rh110 fluorescence, flagging false Apaf-1 inhibitors | shares compounds with Apaf-1 inh | Rh110 fluorescence interference, quenched caspase reaction | activation (fluorescence interference), % at 20 µM | 1,800 tested, under 10 active;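 active means signal rise of 40% or more at 20 µM, treated as a fluorescence artifact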
# Fluor interf inh: Apaf-1 inhibitor counter-screen fluorescence artifact | 460 tested, under 10 active | shares compounds with Apaf-1 inh | IC50, µM | fluorescence interference counterscreen, Apaf-1 assay format | AID 588538; call rule not given here
# SENP8 conf: SENP8 (human) inhibition, single concentration confirmation; shares compounds with SENP8 block-2; purified SENP8, Nedd8-AMC/pro-Nedd8 cleavage fluorescence, 30 min; inhibition, % at 25 µM; 1,400 compounds, 15% hits; in the data active means inhibition mostly above about 39%, no sharp cut-off; inactive means mostly below about 34%
# Active calls of the source: *; i = inactive; x = no result given. In the library only some 3% were active in any assay of this set; here they are far more common.
SMILES,SENP6 block,SENP7 block,UBC13 polyUb,SENP8 block-1,Apaf-1 inh,SENP8 block-2,SENP8 conf,others
COc1ccc(CCNCc2cccc(C(F)(F)F)c2)cc1OC,15.2,-3.1,7.6,4.0,-3.0,7.2,x,
COc1ccc(-n2c(-c3ccc(C)cc3)nc3ccccc3c2=O)cc1,-2.8,9.2,6.8,-8.2,6.6,12.0,x,
C/C=C1\NC(=O)[C@H](C)NC(=O)[C@@H](NC(=O)[C@H](Cc2ccc(O)cc2)NC(=O)[C@@H](NC(=O)/C(C)=C/C)C(C)C)[C@@H](C)OC(=O)[C@H](CCCc2ccc(O)cc2)NC(=O)[C@@H](CCC(=O)O)NC1=O,x,x,x,x,x,3.9,x,
O=C(Nc1ccc2ccccc2c1)c1nn(C23CC4CC(CC(C4)C2)C3)cc1Br,-6.5,-4.3,-3.5,-8.6,4.8,10.6,x,
O=[N+]([O-])c1ccccc1-c1cc(-c2ccccc2)cc(-c2ccccc2)[n+]1Cc1ccccc1Cl,-2.3,1.9,38.2,0.3,52.8*,x,x,Apaf-1 inh conf=19.5;Rh110 interf inh=8.6
COc1ccc(CN2CCNCC2)cc1,-6.5,-8.2,5.6,-5.7,-2.3,9.5,x,
CCn1c(O)c(N=Nc2ccc(S(=O)(=O)N3CCOCC3)cc2)c(=O)n(CC)c1=S,-14.8,7.5,-29.6,-4.8,2.5,40.1*,19.4,
C[C@]12C[C@H](O)[C@@H](O)C[C@@H]1CC[C@@H]1[C@@H]2CC[C@]2(C)C(=O)CC[C@@H]12,x,x,x,x,x,49.1*,6.0,
CN1CCN(c2ccc([N+](=O)[O-])cc2Cl)CC1,14.6,7.7,-11.4,2.3,-13.6,18.3,x,
CC(C)(C)n1nnnc1C(c1cccs1)N1CCC2(CC1)C(=O)NCN2c1ccccc1 (centres undefined),x,x,x,x,x,6.7,x,
CC(C)CCn1c(N)c(C(=O)OCC2CCCO2)c2nc3ccccc3nc21 (centres undefined),-2.7,9.1,11.5,-3.8,41.3*,i,x,Apaf-1 inh conf=18.0;Rh110 interf inh=0.5
COC1=CC(=O)OC(CCc2ccc3c(c2)OCO3)C1 (centres undefined),x,x,x,x,x,40.1*,-1.7,
COC(=O)C1=C(c2ccc(OCc3ccccc3)cc2)C[C@@H]2CC[C@H]1N2C(=O)NCCc1ccc(F)cc1,x,x,x,x,x,18.8,x,
CC1CN(c2ccc([N+](=O)[O-])cc2Cl)CCN1 (centres undefined),9.8,2.1,-23.0,-6.3,-11.5,32.2*,14.2,
Cc1c(N=Nc2c(O)[nH]c(=S)[nH]c2=O)c(=O)n(-c2ccccc2)n1C,2.6,10.2,-83.2,-4.8,-1.5,21.7,x,
O=C(c1c[nH]cc1-c1ccccc1)c1cccc2ccccc12,6.7,8.1,0.8,3.4,16.1,46.5*,3.8,
CCOC(=O)c1cccc(C2=C(CNC(=O)c3ccc([N+](=O)[O-])cc3)[C@H]3CC[C@@H](C2)N3Cc2ccccc2)c1,x,x,x,x,x,-20.5,x,
C=CCc1ccc(OC)cc1,-2.8,1.9,5.2,-10.4,7.8,49.8*,-4.9,
COc1cc(C)c(CN2CC=C(c3ccc(F)cc3)CC2)cc1C,6.1,8.9,2.6,-4.8,3.9,43.4*,6.6,
O=c1c2ccccc2nc(-c2cccs2)n1-c1ccccc1,-10.2,5.6,5.5,-3.0,13.7,26.2,x,
CC12CCC3C(CC=C4CC(O)CCC43C)C1C/C(=C\c1ccccc1F)C2=O (centres undefined),0.0,3.8,11.9,-4.8,16.9,11.7,x,
O=C1NCN(c2ccccc2)C12CCN(C(c1ccccc1OC(F)(F)F)c1nnnn1-c1ccc3c(c1)OCCO3)CC2 (centres undefined),x,x,x,x,x,16.1,x,
Nc1c2c(nc3ccccc13)CCN(Cc1ccccc1)C2,13.2,5.2,-72.9,7.5,9.7,-256.2,x,
O=[N+]([O-])c1ccc(NC2CCCC2)c2ccncc12,39.7,19.4,-189.5,15.1,41.9*,47.1*,x,Apaf-1 inh conf=14.6;Rh110 interf inh=2.1
COc1ccc(CC2c3cc(OC)c(OC)cc3CCN2C)cc1O (centres undefined),-22.7,-2.2,-3.6,-6.4,-1.7,-94.9,x,
SMILES,SENP6 block,SENP7 block,UBC13 polyUb,SENP8 block-1,Apaf-1 inh,SENP8 block-2,SENP8 conf,others
COCCOC(=O)c1c(N)n(Cc2ccccc2)c2nc3ccccc3nc12,19.1,11.8,-20.3,6.9,82.6*,-428.8,x,Apaf-1 inh conf=15.4;Rh110 interf inh=2.2
COC(=O)[C@@H]1N=C(c2ccc(OC)cc2)O[C@]12C(=O)N(Cc1ccc(OC)cc1)c1ccccc12,x,x,x,x,x,10.5,x,
CC(=O)O[C@@]12CO[C@@H]1C[C@H](O)[C@@]1(C)C(=O)[C@H](O)C3=C(C)[C@@H](O)C[C@@](O)([C@@H](OC(=O)c4ccccc4)C12)C3(C)C (some centres undefined),3.2,-1.7,1.9,2.0,-6.5,58.1*,19.9,
O=C(O)C(O)(c1ccc(Cl)cc1)C1(O)CCCC1 (centres undefined),x,x,x,x,x,19.8,x,
Cn1c(=O)[nH]c2nncnc2c1=O,10.6,17.8,-5.3,6.4,68.1*,77.5*,89.6*,Apaf-1 inh conf=68.1*;Rh110 interf inh=-1.7;Fluor interf inh=>100
COc1cc2c(cc1O)C[C@H]1NCCc3cc4c(c-2c31)OCO4,35.4,5.6,-42.6,23.5,71.0*,-458.0,x,Apaf-1 inh conf=36.0;Rh110 interf inh=1.2
CCn1nc(/C=C/c2ccccc2)nc2c(=O)n(C)c(=O)nc1-2,88.8*,96.2*,-248.0,96.2*,98.8*,72.8*,x,Apaf-1 inh conf=100.3*;Rh110 interf inh=9.2;Fluor interf inh=>100
CCCCOCCCn1c(N)c(C(=O)OCCOC)c2nc3ccccc3nc21,1.2,1.0,-16.9,-0.6,65.9*,i,x,Apaf-1 inh conf=1.6;Rh110 interf inh=11.6
CC(C)[C@H](NC(=O)N1C[C@H]2C[C@@H](C1)c1cccc(=O)n1C2)C(=O)Nc1ccccc1F,-7.7,-3.2,5.1,-1.3,-8.0,47.1*,12.6,

# Compound activity from PubChem BioAssay.
